The record followed here is ChEMBL document CHEMBL4406880, “Design, synthesis, and bioactivity of dihydropyrimidine derivatives as kinesin spindle protein inhibitors” (Bioorg Med Chem, 2019).

Holding throughout (type): functional
In one experiment the test system is A549. As to the kind of experiment: Growth inhibition of human A549/ATCC cells assessed as growth percentage at 10 uM incubated for 48 hrs by sulforhodamine B assay relative to control. Conditions: A549, 48 h, read-out: Activity. In outline:
(§1)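 NCI-60 one-dose screen: cells in RPMI 1640 with 5% FBS and 2 mM L-glutamine, plated at 5,000–40,000 cells/well and preincubated 24 h at 37 °C, 5% CO2. Compound is added from a DMSO stock to a final 10 µM and incubated 48 h. Cells are TCA-fixed and stained with sulforhodamine B, read at 515 nm. Output is % growth versus untreated control, with a time-zero plate.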

A further experiment deals with LOX IMVI. Nature of the experiment: Growth inhibition of human LOXIMVI cells assessed as growth percentage at 10 uM incubated for 48 hrs by sulforhodamine B assay relative to control. Conditions: read-out: Activity. Summed up: (§2)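 NCI-60 one-dose screen. Cells in RPMI 1640 with 5% FBS and 2 mM L-glutamine, seeded at 5,000–40,000 cells/well according to doubling time, and preincubated overnight at 37 °C, 5% CO2. A time-zero plate was TCA-fixed at drug addition. Compound from DMSO stock, final 10 µM, 48 h; DMSO vehicle controls. Fixation with TCA, 10% final (16% for suspension cells). SRB stain, Tris solubilization, A515. Result given as % growth versus untreated cells.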

A further experiment has as its system OVCAR-8. Nature of the experiment: Growth inhibition of human OVCAR8 cells assessed as growth percentage at 10 uM incubated for 48 hrs by sulforhodamine B assay relative to control. Conditions: OVCAR-8, 48 h, read-out: Activity. Summed up:
(§3)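 NCI-60 single-dose screen. Cells were grown in RPMI 1640 with 5% FBS and 2 mM L-glutamine and plated at 5,000–40,000 cells/well. After an overnight preincubation at 37 °C in 5% CO2, compound was added at a final 10 µM from a DMSO stock, with DMSO/PBS controls. After 48 h, cells were TCA-fixed and stained with 0.4% SRB, and absorbance was read at 515 nm. Growth is given as a percentage of untreated control.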

The next experiment concerns COLO 205. As to the kind of experiment: Growth inhibition of human COLO205 cells assessed as growth percentage at 10 uM incubated for 48 hrs by sulforhodamine B assay relative to control. Conditions: COLO 205, 48 h, read-out: Activity. Summed up: as §1
The subject of another experiment is SW-620. As to the kind of experiment: Growth inhibition of human SW620 cells assessed as growth percentage at 10 uM incubated for 48 hrs by sulforhodamine B assay relative to control. Conditions: SW-620, 48 h, read-out: Activity. Summed up:
as §3

The subject of the next experiment is SN12C. As to the kind of experiment: Growth inhibition of human SN12C cells assessed as growth percentage at 10 uM incubated for 48 hrs by sulforhodamine B assay relative to control. Conditions: read-out: Activity. In outline: as §3
Another experiment has as its system K562. As to the kind of experiment: Growth inhibition of human K562 cells assessed as growth percentage at 10 uM incubated for 48 hrs by sulforhodamine B assay relative to control. Conditions: K562, 48 h, read-out: Activity. Summed up: as §2
The test system of the next experiment is KM12. As to the kind of experiment: Growth inhibition of human KM12 cells assessed as growth percentage at 10 uM incubated for 48 hrs by sulforhodamine B assay relative to control. Conditions: KM12, 48 h, read-out: Activity. Summed up: as §2
For a further experiment, the system named is HL-60(TB). Nature of the experiment: Growth inhibition of human HL-60(TB) cells assessed as growth percentage at 10 uM incubated for 48 hrs by sulforhodamine B assay relative to control. Conditions: HL-60, 48 h, read-out: Activity. Summed up:
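NCI-60 single-dose screen. Cells in RPMI 1640 with 5% FBS and 2 mM L-glutamine are plated at 5,000–40,000 cells/well and preincubated overnight at 37 °C, 5% CO2. Compound is added from a DMSO stock at 10 µM final for 48 h. Cells are TCA-fixed (suspension cells 16% final) and stained with SRB. Absorbance is read at 515 nm, and percentage growth is calculated against untreated controls with a time-zero plate.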

A further experiment has as its system UACC-62. As to the kind of experiment: Growth inhibition of human UACC62 cells assessed as growth percentage at 10 uM incubated for 48 hrs by sulforhodamine B assay relative to control. Conditions: UACC-62, 48 h, read-out: Activity. Summed up: as §3
A further experiment has as its system SK-MEL-5. Nature of the experiment: Growth inhibition of human SK-MEL-5 cells assessed as growth percentage at 10 uM incubated for 48 hrs by sulforhodamine B assay relative to control. Conditions: SK-MEL-5, 48 h, read-out: Activity. In outline: as §3
A further experiment concerns OVCAR-3. Nature of the experiment: Growth inhibition of human OVCAR3 cells assessed as growth percentage at 10 uM incubated for 48 hrs by sulforhodamine B assay relative to control. Conditions: OVCAR-3, 48 h, read-out: Activity. Summed up:
as §2

The subject of the next experiment is HCC 2998. As to the kind of experiment: Growth inhibition of human HCC2998 cells assessed as growth percentage at 10 uM incubated for 48 hrs by sulforhodamine B assay relative to control. Conditions: HCC 2998, 48 h, read-out: Activity. Summed up:
as §1

In another experiment the test system is DU-145. As to the kind of experiment: Growth inhibition of human DU145 cells assessed as growth percentage at 10 uM incubated for 48 hrs by sulforhodamine B assay relative to control. Conditions: DU-145, 48 h, read-out: Activity. Summed up: as §1
A further experiment has as its system NCI/ADR-RES. Nature of the experiment: Growth inhibition of human NCI/ADR-RES cells assessed as growth percentage at 10 uM incubated for 48 hrs by sulforhodamine B assay relative to control. Conditions: read-out: Activity. Summed up: as §2
A further experiment has as its system RXF 393. Nature of the experiment: Growth inhibition of human RXF393 cells assessed as growth percentage at 10 uM incubated for 48 hrs by sulforhodamine B assay relative to control. Conditions: RXF 393, 48 h, read-out: Activity. In outline: as §3
The next experiment has as its system HCT-116. As to the kind of experiment: Growth inhibition of human HCT116 cells assessed as growth percentage at 10 uM incubated for 48 hrs by sulforhodamine B assay relative to control. Conditions: HCT-116, 48 h, read-out: Activity. In outline:
as §1

In another experiment the test system is HT-29. Nature of the experiment: Growth inhibition of human HT-29 cells assessed as growth percentage at 10 uM incubated for 48 hrs by sulforhodamine B assay relative to control. Conditions: HT-29, 48 h, read-out: Activity. Summed up: as §2
In the next experiment the test system is UACC-257. As to the kind of experiment: Growth inhibition of human UACC257 cells assessed as growth percentage at 10 uM incubated for 48 hrs by sulforhodamine B assay relative to control. Conditions: UACC-257, 48 h, read-out: Activity. In outline: as §3
The next experiment deals with SK-MEL-28. As to the kind of experiment: Growth inhibition of human SK-MEL-28 cells assessed as growth percentage at 10 uM incubated for 48 hrs by sulforhodamine B assay relative to control. Conditions: SK-MEL-28, 48 h, read-out: Activity. Summed up:
as §3

In the next experiment the test system is SF-295. As to the kind of experiment: Growth inhibition of human SF295 cells assessed as growth percentage at 10 uM incubated for 48 hrs by sulforhodamine B assay relative to control. Conditions: SF-295, 48 h, read-out: Activity. In outline:
as §3

Another experiment has as its system MDA-MB-231. As to the kind of experiment: Growth inhibition of human MDA-MB-231 cells assessed as growth percentage at 10 uM incubated for 48 hrs by sulforhodamine B assay relative to control. Conditions: MDA-MB-231, 48 h, read-out: Activity. In outline:
as §2

Another experiment relates to HCT-15. Nature of the experiment: Growth inhibition of human HCT15 cells assessed as growth percentage at 10 uM incubated for 48 hrs by sulforhodamine B assay relative to control. Conditions: HCT-15, 48 h, read-out: Activity. Summed up:
as §1

For the next experiment, the system named is U-251. As to the kind of experiment: Growth inhibition of human U251 cells assessed as growth percentage at 10 uM incubated for 48 hrs by sulforhodamine B assay relative to control. Conditions: U-251, 48 h, read-out: Activity. Summed up: as §3

For `CC1=C(C(=O)OCc2ccccc2)C(c2ccc3c(c2)OCO3)NC(=O)N1` (racemic), the growth at 10 µM in the experiment with A549 came out at 106%; in the experiment with LOX IMVI, 97.9%; in the experiment on OVCAR-8 it was 101%; with COLO 205, 116%; with SW-620 it was 109%; in the experiment with SN12C, 101%. Also, the growth at 10 µM was 107% in the experiment with K562; 105% in the experiment with KM12; 97% with HL-60(TB); 86.6% in the experiment on UACC-62; 89.8% with SK-MEL-5; 119% in the experiment with OVCAR-3. The growth at 10 µM in the experiment with HCC 2998 came out at 116%; in the experiment with DU-145 it was 107%; in the experiment on NCI/ADR-RES it was 97.7%; with RXF 393, 102%; in the experiment on HCT-116, 88.3%; in the experiment with HT-29 it was 109%. Further, the growth at 10 µM stood at 103% with UACC-257; 110% in the experiment on SK-MEL-28; 95.3% in the experiment with SF-295; 104% with MDA-MB-231; 98.1% in the experiment on HCT-15; 99.5% in the experiment with U-251.
